In paper PMC9055608 (RSC Advances, 2020):
“And” between values parts separate entries of the source, which are not always exact repeats. Equal values may be shown once.

Experiments:
SKBR3 = experiment: MTT cell proliferation assay, SKBR3; format: cell-based, human; settings: Homo sapiens, SK-BR-3, 72 h
Outline: (§1)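 ATCC lines grown in DMEM or RPMI-1640 with 10% heat-inactivated FBS and 1% penicillin/streptomycin at 37 °C, 5% CO2. Log-phase cells seeded at about 4000–5000/well and left to adhere 24 h. Sextuplicate wells, 72 h. MTT for 4 h, then DMSO and absorbance. IC50 taken from dose–response curves.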

MDA-MB231 = experiment: MTT cell proliferation assay, MDA-MB231; format: cell-based, human; settings: Homo sapiens, MDA-MB-231, 72 h
Outline: as §1

MCF-7 = experiment: MTT cell proliferation assay, MCF-7; format: cell-based, human; settings: Homo sapiens, MCF7, 72 h
Outline: as §1

MDA-MB453 = experiment: MTT cell proliferation assay, MDA-MB453; format: cell-based, human; settings: Homo sapiens, MDA-MB-453, 72 h
Outline: as §1

Calu-3 = experiment: MTT cell proliferation assay, Calu-3; format: cell-based, human; settings: Homo sapiens, Calu-3, 72 h
Outline: as §1

HT-29 = experiment: MTT cell proliferation assay, HT-29; format: cell-based, human; settings: Homo sapiens, HT-29, 72 h
Outline: as §1

DU-145 = experiment: MTT cell proliferation assay, DU-145; format: cell-based, human; settings: Homo sapiens, DU-145, 72 h
Outline: as §1

A375 = experiment: MTT cell proliferation assay, A375; format: cell-based, human; settings: Homo sapiens, A-375, 72 h
Outline: as §1

SKOV3 = experiment: MTT cell proliferation assay, SKOV3; format: cell-based, human; settings: Homo sapiens, SK-OV-3, 72 h
Outline: as §1

[1] = tested on: GES-1 human normal gastric epithelial cells; experiment: MTT assay, cytotoxicity against normal cell line GES-1; format: cell-based; settings: for OD value (mean ± SD): GES-1
Outline: (§2)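 Cells seeded at about 4000–5000/well and allowed 24 h to adhere. MTT for 4 h, formazan dissolved in DMSO, absorbance read, and inhibition rate per concentration reported.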

[2] = tested on: BEAS-2B human normal lung epithelial cell; experiment: MTT assay, cytotoxicity against normal cell line BEAS-2B; format: cell-based
Outline: as §2

cancer cell lines = experiment: MTT assay, cancer cell lines; format: cell-based; settings: Homo sapiens, read-out: IC50 of other tumour cells
Outline: as §1

[3] = tested on: normal cell lines (LO2, GES-1, BEAS-2B); experiment: MTT assay, normal cell lines; format: cell-based, human; settings: all DHDK concentrations
Outline: as §2

MCF-7 xenograft tumour = experiment: Drug efficacy in vivo, MCF-7 breast cancer model; design: species or system nude mice
[4] = Mouse weight during in vivo efficacy study; design: species or system nude mice; settings: during the nine days of treatment
[5] = Biochemical indexes in serum and plasma; format: in vivo, mice; settings: for BUN mean ± SD: plasma; for BUN mean ± SD / ALT mean ± SD / AST mean ± SD / CRE mean ± SD: DHDK micelles every day for 9 days; for ALT mean ± SD / AST mean ± SD / CRE mean ± SD: serum
Outline: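 Female mice were split into four groups (n = 6) and injected daily for 9 days with test-compound micelles, following the dosing regimen of the xenograft study. Animals were killed on the last dosing day. Kits measured AST, ALT and creatinine in serum, and urea nitrogen in plasma.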

[6] = Pathological tissue sections; format: in vivo, nude mice; settings: tissues exposed to different dosages; end of 9 day treatment; HE staining
Outline: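 Tumour-bearing nude mice were anaesthetised and killed after the 9-day dosing. Heart, liver, spleen, lung, kidney, brain and tumour were fixed in 10% formalin, embedded in paraffin, cut into 4 μm sections and stained with haematoxylin–eosin.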

in vivo = format: in vivo, rats
Tissue distribution = format: in vivo, SD rats; settings: for CL / AUC(0-inf): rat; for CL: tail vein injection of DHDK solution; for AUC(0-inf): iv, 14 mg/kg
Outline: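 SD rats (12 male, 12 female), fasted 12 h, received an intravenous dose of 14 mg kg−1 test-compound micelles. Six rats were killed at each of 0.25, 1, 4 and 24 h. Heart, liver, spleen, lung and kidney were rinsed in ice-cold saline, weighed, homogenised and stored at −80 °C. Samples were extracted with MTBE using curcumin internal standard. Analysis was by C18 LC-ESI-MS/MS (formic acid/acetonitrile gradient, MRM m/z 294.98→106.67).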

[7] = Homo sapiens, GES1, read-out: Inhibition rate

O=C(/C=C/CCc1ccc(O)cc1)/C=C/c1ccc(O)cc1 [DHDK, (1E,4E)-1,7-Bis(4-hydroxyphenyl)hepta-1,4-dien-3-one]
IC50 (SKBR3): 1.71 ± 0.1 µM
IC50 (MDA-MB231): 4.49 µM
IC50 (MCF-7): 9.09 ± 0.46 µM
IC50 (MDA-MB453): 10.4 ± 0.92 µM
IC50 (Calu-3): 6.65 ± 0.42 µM
IC50 (HT-29): 4.79 ± 0.54 µM
IC50 (DU-145): 4.62 ± 0.22 µM
IC50 (A375): 6.64 ± 0.4 µM
IC50 (SKOV3): 9.59 ± 0.44 µM
OD value (mean ± SD) ([1]; DHDK 0.14 μmol·L^−1): 0.71 ± 0.0031
OD value (mean ± SD) ([1]; DHDK 0.42 μmol·L^−1): 0.71 ± 0.0098
OD value (mean ± SD) ([1]; DHDK 1.26 μmol·L^−1): 0.71 ± 0.0051
OD value (mean ± SD) ([1]; DHDK 3.8 μmol·L^−1): 0.70 ± 0.0035
OD value (mean ± SD) ([1]; DHDK 11.3 μmol·L^−1): 0.69 ± 0.0097
OD value (mean ± SD) ([1]; DHDK 34.0 μmol·L^−1): 0.68 ± 0.0075
inhibition at 0.14 µM [1, 7]: 0.17%
inhibition at 0.42 µM [1, 7]: 0.53%
inhibition at 1.26 µM [1, 7]: 1.06%
inhibition at 3.8 µM [1, 7]: 1.35%
inhibition at 11.3 µM [1, 7]: 3.53%
inhibition at 34 µM [1, 7]: 4.85%
Inhibition rate ([2]; DHDK 0.14 μmol·L^−1): 0.059%
OD value (mean ± SD) ([2]; DHDK 0.14 μmol·L^−1): 0.66 ± 0.0017
OD value (mean ± SD) ([2]; DHDK 0.42 μmol·L^−1): 0.66 ± 0.0028
OD value (mean ± SD) ([2]; DHDK 1.26 μmol·L^−1): 0.66 ± 0.0027
OD value (mean ± SD) ([2]; DHDK 3.8 μmol·L^−1): 0.66 ± 0.0010
OD value (mean ± SD) ([2]; DHDK 11.3 μmol·L^−1): 0.64 ± 0.0028
OD value (mean ± SD) ([2]; DHDK 34.0 μmol·L^−1): 0.63 ± 0.0030
inhibition at 0.42 µM ([2]; Homo sapiens, read-out: Inhibition rate, BEAS-2B, DHDK 0.42 μmol·L^−1): 0.5%
inhibition at 1.26 µM ([2]; Homo sapiens, read-out: Inhibition rate, BEAS-2B, DHDK 1.26 μmol·L^−1): 0.83%
inhibition at 3.8 µM ([2]; Homo sapiens, read-out: Inhibition rate, BEAS-2B, DHDK 3.8 μmol·L^−1): 0.86%
inhibition at 11.3 µM ([2]; Homo sapiens, read-out: Inhibition rate, BEAS-2B, DHDK 11.3 μmol·L^−1): 3.1%
inhibition at 34 µM ([2]; Homo sapiens, read-out: Inhibition rate, BEAS-2B, DHDK 34.0 μmol·L^−1): 4.82%
IC50 (cancer cell lines): < 11 µM and < 3.25 µg/mL
inhibition rate of each group on normal cells [3]: less than 5%
tumour inhibition rate of DHDK high-dose group as share of the cisplatin group (MCF-7 xenograft tumour; DHDK 40 mg kg^−1 vs cisplatin 5 mg kg^−1): 74.6%
Tumour weight (mean) (MCF-7 xenograft tumour; group B, low-dose, DHDK micelles 10 mg kg^−1 every day for 9 days): 597.04 ± 38.19
Tumour weight (mean) (MCF-7 xenograft tumour; group C, medium-dose, DHDK micelles 20 mg kg^−1 every day for 9 days): 540.53 ± 63.76
Tumour weight (mean) (MCF-7 xenograft tumour; group D, high-dose, DHDK micelles 40 mg kg^−1 every day for 9 days): 435.13 ± 140.10
Inhibition rate (IR) determined as tumour weight (MCF-7 xenograft tumour; high-dose, DHDK 40 mg kg^−1 every day for 9 days): 47.85%
Inhibition rate (IR) determined as tumour weight (MCF-7 xenograft tumour; low-dose, DHDK 10 mg kg^−1 every day for 9 days): 28.44%
Inhibition rate (IR) determined as tumour weight (MCF-7 xenograft tumour; medium-dose, DHDK 20 mg kg^−1 every day for 9 days): 35.22%
mouse weight course (in words) [4]: stable weight
liver and kidney toxicity (from BUN, CRE, AST, ALT) ([5]; all administration groups vs blank group): no potential liver and kidney toxicity
BUN mean ± SD ([5]; high dose group): 9.86 ± 0.33 mmol/L
BUN mean ± SD ([5]; low dose group): 10.16 ± 1.35 mmol/L
BUN mean ± SD ([5]; medium dose group): 9.74 ± 0.47 mmol/L
ALT mean ± SD ([5]; high dose group): 38.41 ± 0.67 U L^−1
AST mean ± SD ([5]; high dose group): 52.98 ± 3.07 U L^−1
CRE mean ± SD ([5]; high dose group): 82.97 ± 2.97 µmol/L
ALT mean ± SD ([5]; low dose group): 39.18 ± 0.81 U L^−1
AST mean ± SD ([5]; low dose group): 50.90 ± 3.04 U L^−1
CRE mean ± SD ([5]; low dose group): 78.85 ± 3.90 µmol/L
ALT mean ± SD ([5]; medium dose group): 39.70 ± 2.75 U L^−1
AST mean ± SD ([5]; medium dose group): 50.93 ± 0.81 U L^−1
CRE mean ± SD ([5]; medium dose group): 87.97 ± 7.63 µmol/L
toxicity in tissue slices [6]: No toxicity was observed
AUC(0–t) of DHDK high-dose group as share of cisplatin group (in vivo; after dose conversion, DHDK 40 mg kg^−1 vs cisplatin 5 mg kg^−1): 7.3%
AUC(0-inf) (in vivo; rat, in vivo, iv, 14 mg/kg): 534 ng·h/mL
AUC(0-t) (in vivo; rat, in vivo, iv, 14 mg/kg): 459 ng·h/mL
half-life (in vivo; rat, in vivo, iv, 14 mg/kg): 1.79 h
V 1 (in vivo; rat, tail vein injection 14 mg kg^−1 DHDK solution): 0.037 L/kg
t 1/2α (in vivo; rat, tail vein injection 14 mg kg^−1 DHDK solution, two-compartmental analysis): 3.84 min
CL (Tissue distribution; Heart): 50.93 ± 26.52 L·kg/h
CL (Tissue distribution; Kidney): 244.93 ± 9.95 L·kg/h
CL (Tissue distribution; Liver): 5.846 ± 1.02 L·kg/h
CL (Tissue distribution; Lung): 8.89 ± 1.97 L·kg/h
CL (Tissue distribution; Spleen): 81.66 ± 45.73 L·kg/h
AUC(0-inf) (Tissue distribution; Sprague-Dawley (SD), kidney): 57.2 ± 32.3 ng·h/mL
AUC(0-inf) (Tissue distribution; Sprague-Dawley (SD), lung): 1630 ± 299 ng·h/mL
AUC(0-inf) (Tissue distribution; Sprague-Dawley (SD), spleen): 207 ± 84.3 ng·h/mL
AUC(0-inf) (Tissue distribution; both, SD, heart): 414 ± 364 ng·h/mL
AUC(0-inf) (Tissue distribution; both, SD, liver): 2450 ± 425 ng·h/mL
order of DHDK concentration in different tissues (Tissue distribution; rats, 14 mg kg^−1 tail vein): lung > liver > heart > kidney > spleen
order of clearance rates in tissues (Tissue distribution; rats, 14 mg kg^−1 tail vein): kidney > spleen > heart > lung > liver
